INS promoter inh: inhibitors of insulin promoter-driven GFP, primary screen, imaging, TRM-6 cells (human fetal islet line), eGFP reporter, cell count | reporter expression induced with tamoxifen | inhibition, % at 2 µM | 130,000 compounds, 0.9% hits | AID 1273, 2008;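 active = inhibition above the mean plus 3 SD, with well images judged a real hit on visual review, cut at about 60% in these data, passing the limit was not always enough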
Wee1 stabilizer: Wee1 degradation inhibitors, primary screen, cell-based, HeLa, Wee1K328M-luciferase, luminescence; Wee1-like protein kinase (Homo sapiens), P30291; HeLa Luc-Wee1K328M stability; 100% = proteasome inhibitor MG132 effect; reporter increase, % at 5 µM; 220,000 compounds, 1.2% hits; AID 1321, 2008;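 active = activation above the mean of all tested compounds plus 3 SD, set per screening run, cut at about 8.8% in these data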;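 also: cells exposed to compound for 20 h before luminescence read; 0% = DMSO alone and 100% = MG132 at 30 µM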
Mdm2 ligase inh: MDM2-luciferase reporter signal enhancers, primary screen, MDM2 E3 ligase inhibitor project, cell-based, luminescence, 1536-well; E3 ubiquitin-protein ligase Mdm2 (Homo sapiens), Q00987; cell-based MDM2 ubiquitination luciferase reporter, 2 h; 0 = plate control, 100 = twice control, blank-subtracted; signal enhancement, % at 5 µM; 210,000 compounds, 0.11% hits;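 active = signal enhancement of 30% or more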;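 also: luminescence tracks abundance of the self-degrading MDM2-luciferase fusion protein; higher signal means inhibition of MDM2 E3 ligase activity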
Target sequence (Q00987 whole entry, looked up, the tested form may be a part): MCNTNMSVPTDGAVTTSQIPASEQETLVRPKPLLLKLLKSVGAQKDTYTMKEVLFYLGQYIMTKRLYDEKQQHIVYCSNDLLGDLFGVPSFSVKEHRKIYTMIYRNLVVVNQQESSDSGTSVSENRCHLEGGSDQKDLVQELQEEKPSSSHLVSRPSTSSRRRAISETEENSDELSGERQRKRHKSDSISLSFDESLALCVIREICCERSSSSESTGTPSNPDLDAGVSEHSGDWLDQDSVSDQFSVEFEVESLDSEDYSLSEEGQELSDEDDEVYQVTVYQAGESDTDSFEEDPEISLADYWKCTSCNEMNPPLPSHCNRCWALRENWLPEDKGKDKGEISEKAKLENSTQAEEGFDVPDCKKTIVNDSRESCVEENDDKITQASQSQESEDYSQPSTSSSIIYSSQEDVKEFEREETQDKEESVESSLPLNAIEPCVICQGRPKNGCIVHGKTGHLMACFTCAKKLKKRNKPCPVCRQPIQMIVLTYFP
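System: stable MDM2–luciferase fusion reporter cells / Input: 2000 cells seeded into each well / Schedule: 4 h settle plus 2 h compound, 37 °C / Compound: single-point 5 µM / Buffer or medium: cells held in DMEM / Benchmarks: control and blank well means / Evaluation: percent signal gain over controls, blank-subtracted / Measured by: luciferase luminescence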
Hsp70 act: Hsp70 transcriptional activators, primary screen, cell-based, HeLa, Hsp70 promoter luciferase, luminescence, 10 µM; HeLa Hsp70 promoter luciferase reporter; scaled: vehicle 0, proteasome-inhibitor control 100%; 200,000 compounds, 0.04% hits; activation, % at 10 µM; AID 1203, 2008;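 active = activation above the mean across all tested compounds plus 3 SD, cutoff set per campaign, cut at about 5.5% in these data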;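 also: 100% = MG132 at 30 µM as the positive control and 0% = DMSO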
Ins promoter up: insulin promoter activators in MIN6 cells, imaging, high-content screening, mouse beta cells; MIN6 insulin promoter-GFP reporter; stronger effect = higher value; z-score at 5 µM; 190,000 compounds, 0.3% hits; AID 1625, 2009;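 active = z-score above 3 at 5 µM with at least 500 cells counted in the well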
RBBP9 inhibitor: human RBBP9 inhibitors, primary screen, biochemical, fluorescence polarization, FP-Rh probe, HTS | recombinant RBBP9 | inhibition, % at 7.94 µM | 220,000 compounds, 0.2% hits | AID 1515, 2009;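 active = inhibition above the campaign mean of all tested compounds plus 3 SD, cut at about 14% in these data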;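 also: plate controls were DMSO wells with RBBP9 for no effect and wells lacking RBBP9 protein for full effect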
Target sequence (O75884 whole entry, looked up): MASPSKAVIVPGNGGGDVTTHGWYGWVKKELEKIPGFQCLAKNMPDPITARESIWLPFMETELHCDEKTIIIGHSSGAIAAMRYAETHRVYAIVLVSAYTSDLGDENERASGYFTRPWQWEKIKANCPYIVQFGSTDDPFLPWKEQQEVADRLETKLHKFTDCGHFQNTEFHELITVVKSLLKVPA
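Test system: recombinant human RBBP9; Timing: 30 min then 45 min, 25 °C; Detection: fluorescence polarization; Control set: RBBP9 with DMSO as uninhibited control, no-protein wells as full inhibition; Compound dosing: one concentration, 7.94 µM nominal, 0.794% DMSO; Probe or stimulus: FP-Rh activity-based probe, 375 nM before mixing.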
An asterisk follows results filed as active. Only some compounds are listed: those with a hit (about 2.2% of all), similar ones and a draw of the others.

What do the screens show for `CCOC(=O)C1(C)C=C(Nc2ccc(C)cc2)C(=O)N1c1ccc(C)cc1` (stereo not given)?
INS promoter inh: 70.4*; Wee1 stabilizer: 6.6; Mdm2 ligase inh: -7.7; Hsp70 act: -0.5; Ins promoter up: -0.06; RBBP9 inhibitor: -3.3

Results for Cn1ncc([N+](=O)[O-])c1C(=O)n1nnc2ccccc21 ?
INS promoter inh: -12.5; Wee1 stabilizer: 27.5*; Mdm2 ligase inh: -17.2; Hsp70 act: -0.1; RBBP9 inhibitor: -4.3

Results for Cc1cccc(Nc2nc(-c3c(C)nc4ccccn34)cs2)c1 ?
Wee1 stabilizer: -1.2; Mdm2 ligase inh: -35.0; Hsp70 act: 0.3; Ins promoter up: -1.11; RBBP9 inhibitor: 3.4

What do the screens show for `CN1CCN(CP(=O)(N2CCOCC2)N2CCOCC2)CC1`?
Wee1 stabilizer: -3.5; Mdm2 ligase inh: -20.4; Hsp70 act: -0.3; Ins promoter up: -0.17; RBBP9 inhibitor: -4.2

What do the screens show for `CCCCn1nnnc1NCc1ccc(N2CCCC2)cc1`?
INS promoter inh: 45.5; Wee1 stabilizer: -2.4; Mdm2 ligase inh: 3.0; Hsp70 act: -0.5; Ins promoter up: 0.04; RBBP9 inhibitor: -2.0

Results for CC(C)(C)NC(=O)CSc1nc2ccc(NC(=O)CSc3nnc(N)s3)cc2s1 ?
INS promoter inh: -10.5; Wee1 stabilizer: -0.5; Mdm2 ligase inh: -17.4; Hsp70 act: -0.2; Ins promoter up: -0.24; RBBP9 inhibitor: -2.9

Results for CC1=CC(=O)C=C(C)C1=NOc1ccc([N+](=O)[O-])cc1 ?
INS promoter inh: 100.0*; Wee1 stabilizer: -0.2; Mdm2 ligase inh: -23.8; Hsp70 act: -0.3; Ins promoter up: 0.07; RBBP9 inhibitor: -1.0

How did Cc1cc(/C=C(\C#N)c2nnc(N3CCOCC3)n2-c2ccccc2)c(C)n1-c1ccccc1 do in these assays?
INS promoter inh: -66.7; Wee1 stabilizer: 10.0*; Hsp70 act: -0.4; Ins promoter up: -0.03; RBBP9 inhibitor: -5.7

Results for CC(=NCc1cccc(Cl)c1)c1nc(-c2ccco2)oc1O ?
INS promoter inh: -128.6; Wee1 stabilizer: 9.4*; Mdm2 ligase inh: -15.7; Hsp70 act: 0.0; Ins promoter up: -0.34; RBBP9 inhibitor: -1.0

What do the screens show for `O=c1[nH]cc(N(CCO)CCO)c(=O)[nH]1`?
Wee1 stabilizer: 9.5*; Mdm2 ligase inh: -4.9; Ins promoter up: 0.11; RBBP9 inhibitor: -2.9

How did O=[N+]([O-])c1ccccc1N/N=C/c1cccc(O)c1O do in these assays?
Wee1 stabilizer: 0.4; Ins promoter up: -4.66; RBBP9 inhibitor: 11.9

Results for O=c1c2sc(-c3ccccc3)cc2nc2n1CCCCC2 ?
Wee1 stabilizer: 9.9*; Mdm2 ligase inh: -21.8; Ins promoter up: 0.71; RBBP9 inhibitor: 0.9

How did O=C(CN1C2CCC1CC(NC(=O)Nc1ccccc1)C2)NCc1ccco1 (stereo not given) do in these assays?
INS promoter inh: 58.3; Wee1 stabilizer: 10.1*; Mdm2 ligase inh: 0.9; Hsp70 act: 0.0; Ins promoter up: -0.09; RBBP9 inhibitor: -9.4

Results for Nc1nc(SCC(=O)N2CCc3ccccc3C2)[nH]c(=O)c1-c1ccccc1 ?
INS promoter inh: 75.0*; Wee1 stabilizer: 1.7; Mdm2 ligase inh: 1.4; Hsp70 act: -0.4; Ins promoter up: -0.38; RBBP9 inhibitor: -4.3

Results for CCOC(=O)c1oc2c(c1C)/C(=N/O)CCC2 ?
INS promoter inh: 87.5*; Wee1 stabilizer: -0.8; Mdm2 ligase inh: 0.4; Hsp70 act: -0.2; RBBP9 inhibitor: -6.7

How did COc1ccc(-c2nc3ccccc3c(=O)n2NC(=S)N(C)C)cc1 do in these assays?
Wee1 stabilizer: 2.7; Mdm2 ligase inh: -9.5; Hsp70 act: -0.4; Ins promoter up: -0.74; RBBP9 inhibitor: -5.2

What do the screens show for `O=[N+]([O-])c1cc(Br)cc(C=Nc2ccc3c(c2)OCO3)c1O`?
Wee1 stabilizer: 9.7*; Mdm2 ligase inh: -6.3; Ins promoter up: -0.59; RBBP9 inhibitor: -3.8

How did Cc1nn2cc(-c3ccc(-c4ccccc4)cc3)nc2s1 do in these assays?
INS promoter inh: 27.3; Wee1 stabilizer: 2.8; Mdm2 ligase inh: -9.7; Hsp70 act: -0.1; Ins promoter up: -1.26; RBBP9 inhibitor: 11.0

How did CC(C)CC(=O)Nc1nnc(SCC(=O)NCc2ccc3c(c2)OCO3)s1 do in these assays?
INS promoter inh: 8.6; Wee1 stabilizer: -1.9; Mdm2 ligase inh: -0.4; Hsp70 act: -0.3; Ins promoter up: -0.14; RBBP9 inhibitor: -13.9

How did CCOC(=O)c1c(C)oc2c1c(CN1CCN(C(=O)OCC)CC1)c(O)c1ccccc12 do in these assays?
INS promoter inh: -10.3; Wee1 stabilizer: 0.4; Mdm2 ligase inh: 0.3; Hsp70 act: 0.2; Ins promoter up: -0.08; RBBP9 inhibitor: 0.0

What do the screens show for `Cc1nn(-c2ccccc2)c(Cl)c1C(=O)NCc1cccs1`?
Wee1 stabilizer: 4.5; Mdm2 ligase inh: -4.3; Hsp70 act: -0.2; Ins promoter up: -1.26; RBBP9 inhibitor: -8.6

Results for Cn1nnnc1NCc1c(F)cccc1Cl ?
INS promoter inh: 3.2; Wee1 stabilizer: 10.1*; Mdm2 ligase inh: -10.8; Hsp70 act: -0.1; Ins promoter up: 0.27; RBBP9 inhibitor: 2.3

How did CC(NC(=O)/C(C#N)=C1\N=C(NC(=O)c2ccco2)c2ccccc21)c1ccccc1 (stereo not given) do in these assays?
Wee1 stabilizer: 7.7; Mdm2 ligase inh: -4.0; Ins promoter up: 3.68*; RBBP9 inhibitor: -15.0

What do the screens show for `CC1CCN(C(=O)CN2C(=O)c3ccccc3S2(=O)=O)CC1`?
Wee1 stabilizer: 9.3*; Mdm2 ligase inh: 20.1; Hsp70 act: -0.2; Ins promoter up: 0.5; RBBP9 inhibitor: -1.4

What do the screens show for `CCCCc1ccc(NC(=S)NCCc2ccc(F)cc2)cc1`?
INS promoter inh: 4.8; Wee1 stabilizer: -0.4; Mdm2 ligase inh: -10.4; Hsp70 act: -0.1; Ins promoter up: 0.48; RBBP9 inhibitor: -11.7

What do the screens show for `O=S(=O)(Nc1ncccn1)c1ccc(NC(=S)NCCc2ccccc2)cc1`?
INS promoter inh: -14.3; Wee1 stabilizer: 3.7; Mdm2 ligase inh: 7.4; Hsp70 act: 0.0; Ins promoter up: -0.58; RBBP9 inhibitor: -7.3

How did CCSc1nnc(NC(=O)C2CCCN(S(=O)(=O)c3cnc[nH]3)C2)s1 (stereo not given) do in these assays?
Wee1 stabilizer: -1.6; Mdm2 ligase inh: -13.5; Hsp70 act: -0.3; Ins promoter up: -1.88; RBBP9 inhibitor: -2.0

Results for Cc1cccc(OCCOCCSc2ncccn2)c1 ?
INS promoter inh: 11.5; Wee1 stabilizer: 1.8; Mdm2 ligase inh: -4.0; Hsp70 act: 0.6; Ins promoter up: -0.49; RBBP9 inhibitor: 0.1

Assay outcomes as filed in PubChem BioAssay.
